Data set [1] can be described thus: Antiproliferative activity against human FM3 cells after 72 hrs by MTT reduction assay. Format: functional, cell-based. Summed up:
(§1)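 MTT reduction assay; adherent lines left to adhere overnight, suspension lines (HL-60, K562) seeded on the day. […] Incubation was 72 h at 37°C, with MTT added for the last 4 h. OD read at 545 nm (reference 690 nm). IC50 from 100(A0-A)/A0=50; means ± SD of 3 independent experiments.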

Data set [2] relates to HCT-116. The experiment in a line: Antiproliferative activity against human HCT116 cells after 72 hrs by MTT reduction assay. Format: functional, cell-based. Particulars: HCT-116, 72 h. Summed up: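 MTT reduction assay; adherent lines left to adhere overnight, suspension lines (HL-60, K562) seeded on the day. Incubation was 72 h at 37°C, with MTT added for the last 4 h.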

Data set [3] concerns HeLa. The experiment in a line: Antiproliferative activity against human HeLa cells after 72 hrs by MTT reduction assay. It is filed as functional, cell-based. Summed up:
as §1

For data set [4], the system named is MCF7. The experiment in a line: Antiproliferative activity against human MCF7 cells after 72 hrs by MTT reduction assay. Particulars: MCF7, 72 h. Format: functional, cell-based. Summed up:
as §1

The subject of data set [5] is SK-BR-3. The experiment in a line: Antiproliferative activity against human SKBR3 cells after 72 hrs by MTT reduction assay. Format: functional, cell-based. The note with it: SK-BR-3, 72 h. Summed up: as §1
Data set [6] deals with HL-60. The experiment in a line: Antiproliferative activity against human HL60 cells after 72 hrs by MTT reduction assay. Format: functional, cell-based. Particulars: HL-60, 72 h. Summed up:
as §1

Data set [7] deals with K562. The experiment in a line: Antiproliferative activity against human K562 cells after 72 hrs by MTT reduction assay. Format: functional, cell-based. The note with it: K562, 72 h. Summed up:
as §1

Data set [8] has as its system B16-F1. The experiment in a line: Antiproliferative activity against mouse B16-F1 cells after 72 hrs by MTT reduction assay. The note with it: B16-F1, 72 h. Format: functional, cell-based. Summed up:
as §1

For data set [9], the system named is PBMC. The experiment in a line: Induction of apoptosis in human PBMC at 2 ug/ml after 24 hrs by propidium iodide staining-based flow cytometric method. It is filed as cell-based.
Data set [10] concerns PBMC. The experiment in a line: Induction of apoptosis in human PBMC assessed as early apoptotic cells at 25 ug/ml after 24 hrs by propidium iodide staining-based flow cytometric method (reference value: 0.1%). Format: cell-based.
The subject of data set [11] is PBMC. The experiment in a line: Induction of apoptosis in human PBMC assessed as late apoptotic cells at 25 ug/ml after 24 hrs by propidium iodide staining-based flow cytometric method (reference value: 0.6%). It is filed as cell-based.
Data set [12] deals with PBMC. The experiment in a line: Induction of apoptosis in human PBMC assessed as necrotic cells at 25 ug/ml after 24 hrs by propidium iodide staining-based flow cytometric method (reference value: 1%). Format: cell-based.
Data set [13] deals with B16-F1. The experiment in a line: Induction of apoptosis in mouse B16-F1 cells assessed as early apoptotic cells at 25 ug/ml after 24 hrs by propidium iodide staining-based flow cytometric method (reference value: 0.5%). Format: functional.
For data set [14], the system named is B16-F1. The experiment in a line: Induction of apoptosis in mouse B16-F1 cells assessed as late apoptotic cells at 25 ug/ml after 24 hrs by propidium iodide staining-based flow cytometric method (reference value: 0.9%). It is filed as functional.
Data set [15] deals with B16-F1. The experiment in a line: Induction of apoptosis in mouse B16-F1 cells assessed as necrotic cells at 25 ug/ml after 24 hrs by propidium iodide staining-based flow cytometric method (reference value: 0.4%). It is filed as functional.
Data set [16] has as its system B16-F1. The experiment in a line: Induction of apoptosis in mouse B16-F1 cells assessed as early apoptotic cells at 25 ug/ml after 48 hrs by propidium iodide staining-based flow cytometric method (reference value: 0.2%). Format: functional.
Data set [17] relates to B16-F1. The experiment in a line: Induction of apoptosis in mouse B16-F1 cells assessed as late apoptotic cells at 25 ug/ml after 48 hrs by propidium iodide staining-based flow cytometric method (reference value: 0.5%). Format: functional.
Data set [18] deals with B16-F1. The experiment in a line: Induction of apoptosis in mouse B16-F1 cells assessed as necrotic cells at 25 ug/ml after 48 hrs by propidium iodide staining-based flow cytometric method (reference value: 1%). It is filed as functional.
Data set [19] has as its system B16-F1. The experiment in a line: Induction of apoptosis in mouse B16-F1 cells assessed as early apoptotic cells at 25 ug/ml after 72 hrs by propidium iodide staining-based flow cytometric method (reference value: 0.4%). It is filed as functional.
Data set [20] has as its system B16-F1. The experiment in a line: Induction of apoptosis in mouse B16-F1 cells assessed as late apoptotic cells at 25 ug/ml after 72 hrs by propidium iodide staining-based flow cytometric method (reference value: 1.4%). It is filed as functional.

We go through eight compounds from ChEMBL document CHEMBL4130342, “New semi-synthetic analogs of oleuropein show improved anticancer activity in vitro and in vivo” (Eur J Med Chem, 2017).

SMILES strings stand for the structures.

Consider `C/C=C1/[C@H](O[C@@H]2O[C@H](COC(C)=O)[C@@H](OC(C)=O)[C@H](OC(C)=O)[C@H]2OC(C)=O)OC=C(C(=O)OC)[C@H]1CC(=O)OCCCCCCCCCCCCCCCC`, for which the concentration for half-maximal inhibition (IC50) in data set [1] came out at 27 µM; in data set [2], 21 µM; in data set [3] it was 17 µM; in [4], 9.66 µM; in data set [5] it was 3.81 µM; in [6], 8 µM. Moreover, the half-inhibitory concentration (IC50) stood at 7 µM in data set [7] and 34 µM in data set [8].

Take `C/C=C1/[C@H](O[C@@H]2O[C@H](CO)[C@@H](O)[C@H](O)[C@H]2O)OC=C(C(=O)O)[C@H]1CC(=O)O`: the IC50 in data set [1], in data set [2], in [3], in [4], in [5] and in data set [6] was more than 50 µM throughout. Further, the IC50 in data set [7] and in data set [8] was more than 50 µM each time.

On to `C/C=C1/[C@H](O[C@@H]2O[C@H](CO)[C@@H](O)[C@H](O)[C@H]2O)OC=C(C(=O)OC)[C@H]1CC(=O)OCCc1ccccc1` (stereo in doubt), for which the IC50 in data set [1] worked out at 28 µM; in data set [2], 25.3 µM; in data set [3] it was 18.5 µM; in [4] it was 19.3 µM; in [5], 11 µM; in data set [6], 10.3 µM. For the same compound, the figures for the IC50 in data set [7] and in [8] were 20 µM and 41 µM, respectively.

As to `C/C=C1/[C@H](O[C@@H]2O[C@H](COC(C)=O)[C@@H](OC(C)=O)[C@H](OC(C)=O)[C@H]2OC(C)=O)OC=C(C(=O)OC)[C@H]1CC(=O)OCCC` (stereo in doubt), the IC50 was 29 µM in data set [1]; 25.7 µM in [2]; 17.5 µM in [3]; 15 µM in data set [4]; 6.6 µM in data set [5]; 10.7 µM in data set [6]. Moreover, the IC50 in data set [7] stood at 8.5 µM; in [8] it was 44 µM.

As for `C/C=C1/[C@H](O[C@@H]2O[C@H](CO)[C@@H](O)[C@H](O)[C@H]2O)OC=C(C(=O)OC)[C@H]1CC(=O)OCCC1CCCCC1` (stereo in doubt), the IC50 was found to be 9.33 µM in [1]; 13.7 µM in data set [2]; 5.6 µM in data set [3]; 5 µM in data set [4]; 2 µM in [5]; 0.48 µM in data set [6]. Also, the IC50 in [7] stood at 0.85 µM; in [8] it was 5.04 µM. In data set [9], this compound had an Activity of more than 30%.

Turning to `C/C=C1/[C@H](O[C@@H]2O[C@H](COC(C)=O)[C@@H](OC(C)=O)[C@H](OC(C)=O)[C@H]2OC(C)=O)OC=C(C(=O)OC)[C@H]1CC(=O)OCCc1ccccc1` (stereo in doubt), the concentration for half-maximal inhibition (IC50) in data set [1] amounted to 29.3 µM; in data set [2], 26 µM; in [3] it was 21 µM; in data set [4], 18.7 µM; in data set [5], 11.5 µM; in data set [6], 10 µM. Also, the half-inhibitory concentration (IC50) in data set [7] is 16 µM; in [8], 43 µM.

Take `C/C=C1/[C@H](O[C@@H]2O[C@H](CO)[C@@H](O)[C@H](O)[C@H]2O)OC=C(C(=O)OC)[C@H]1CC(=O)OCCC(C)C` (stereo in doubt): the IC50 is 27.7 µM in data set [1]; 26.7 µM in data set [2]; 19.5 µM in data set [3]; 21.3 µM in [4]; 9.02 µM in data set [5]; 9.83 µM in data set [6]. The half-maximal inhibitory concentration (IC50) was determined as 18 µM in data set [7] and 39.1 µM in data set [8].

Turning to `COc1cccc2c1C(=O)c1c(O)c3c(c(O)c1C2=O)C[C@@](O)(C(=O)CO)C[C@@H]3O[C@H]1C[C@H](N)[C@H](O)[C@H](C)O1` [DOXORUBICIN], the half-maximal inhibitory concentration (IC50) stood at 0.217 µM in data set [1]; 0.221 µM in data set [3]; 0.202 µM in data set [5]; 0.017 µM in data set [6]; 0.018 µM in data set [7]; 0.23 µM in [8]. Further, the Activity in data set [10] is recorded as 0%; in data set [11], 4.6%; in data set [12] it was 46.2%; in [13] it was 23.4%; in data set [14], 1.5%; in data set [15], 1.1%. Moreover, the Activity in data set [16] is 57.5%; in [17] it was 2%; in data set [18] it was 0.9%; in [19] it was 71.5%; in [20], 8.1%.
